Test [1] has as its system RAW264.7. The experiment in a line: Cytotoxicity against mouse RAW264.7 cells after 24 hrs by MTT assay. Format: cell-based. Conditions: RAW264.7, 24 h. In short, it runs like this: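 Growth of non-LPS RAW264.7 cells was measured by MTT after 24 h with compound: MTT for 4 h, formazan dissolved in DMSO, OD570. Untreated cells were set as 100% viability. IC50 is the concentration giving 50% growth inhibition.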
(Tetrazolium assays rely on reduction of a dye to a coloured formazan, in cell work by metabolically active cells.)

Test [2] deals with RAW264.7. Briefly: Antiinflammatory activity in mouse RAW264.7 cells assessed as inhibition of LPS-induced IL-6 production at 10 uM after 24 hrs by ELISA (reference value: 13412 +/- 1167.6 pg/ml). Format: functional. In short, it runs like this:
(§1)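 RAW264.7 cells (DMEM, 5% FBS, 37 °C, 5% CO2) were exposed to compound at 10 µM plus LPS 500 ng/mL at the same time, with 0.1% DMSO final. Supernatant TNF-α and IL-6 were measured by ELISA at 6, 12 and 24 h.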
Background: An ELISA detects its analyte on a solid surface through an enzyme-linked reagent.

In test [3] the test system is RAW264.7. The experiment in a line: Antiinflammatory activity in mouse RAW264.7 cells assessed as inhibition of LPS-induced IL-6 production at 10 uM after 6 hrs by ELISA (reference value: 1046.1 +/- 111.2 pg/ml). Format: functional. In short, it runs like this:
as §1

Test [4] has as its system RAW264.7. Briefly: Antiinflammatory activity in mouse RAW264.7 cells assessed as inhibition of LPS-induced IL-6 production at 10 uM after 12 hrs by ELISA (reference value: 2145.1 +/- 368.7 pg/ml). The format is functional. In short, it runs like this: as §1
For test [5], the system named is RAW264.7. The experiment in a line: Antiinflammatory activity in mouse RAW264.7 cells assessed as inhibition of LPS-induced TNFalpha production at 10 uM after 6 hrs by ELISA (reference value: 2646.1 +/- 499.8 pg/ml). Format: functional. In short, it runs like this:
as §1

The subject of test [6] is RAW264.7. Briefly: Antiinflammatory activity in mouse RAW264.7 cells assessed as inhibition of LPS-induced nitric oxide production after 24 hrs by Griess method. The format is functional, cell-based. Conditions: RAW264.7, 24 h. In short, it runs like this: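 Cells were treated with compound (0.5–100 µM; 0.1% DMSO final) and LPS 500 ng/mL together for 24 h. Nitrite in the medium was read with Griess reagent (10 min, room temperature, dark) at OD540. IC50 comes from three separate experiments, each in triplicate.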
On the technique in general: Griess reagent forms a coloured azo dye with nitrite.

Test [7] has as its system RAW264.7. The experiment in a line: Antiinflammatory activity in mouse RAW264.7 cells assessed as inhibition of LPS-induced TNFalpha production at 10 uM after 24 hrs by ELISA (reference value: 10124 +/- 1137.2 pg/ml). Format: functional. In short, it runs like this: as §1
The subject of test [8] is RAW264.7. The experiment in a line: Antiinflammatory activity in mouse RAW264.7 cells assessed as inhibition of LPS-induced TNFalpha production at 10 uM after 12 hrs by ELISA (reference value: 4126.8 +/- 282 pg/ml). The format is functional. In short, it runs like this: as §1

The record followed here is ChEMBL document CHEMBL1949609, “Synthesis and biological evaluation of novel sinomenine derivatives as anti-inflammatory agents” (Eur J Med Chem, 2012).

Some results are limits rather than exact numbers.

Consider `COC1=C[C@@H]2[C@@H]3Cc4ccc(OC)c(OCc5cccc(COc6c(OC)ccc7c6[C@@]68CCN(C)[C@@H](C7)[C@H]6C=C(OC)C(=O)C8)c5)c4[C@]2(CCN3C)CC1=O`, for which the IC50 in test [1] came out at 14.2 µM.

For `CCCCCCCOc1c(OC)ccc2c1[C@@]13CCN(C)[C@@H](C2)[C@H]1C=C(OC)C(=O)C3`, the Activity was determined as 4370.2 pg/mL in test [2]; 207.5 pg/mL in test [3]; 513.9 pg/mL in test [4]; 2248.7 pg/mL in test [5]; 9134.7 pg/mL in test [7]; 4127.2 pg/mL in test [8]. The results for the IC50 in test [6] and in test [1] were 21.3 µM and 33.8 µM, respectively.

Turning to `CCCCCCCC(=O)Oc1c(OC)ccc2c1[C@@]13CCN(C)[C@@H](C2)[C@H]1C=C(OC)C(=O)C3`, the Activity in test [2] was determined as 7143.8 pg/mL; in test [3] it was 229.9 pg/mL; in test [4], 733.3 pg/mL; in test [5], 2298.9 pg/mL; in test [7] it was 7676.3 pg/mL; in test [8], 3357.8 pg/mL. In addition, the results for the IC50 in test [6] and in test [1] were 32.6 µM and 49.5 µM, respectively.

`CCCCCC(=O)Oc1c(OC)ccc2c1[C@@]13CCN(C)[C@@H](C2)[C@H]1C=C(OC)C(=O)C3` registered an IC50 in test [1] of 78.1 µM.

As to `COC1=C[C@@H]2[C@@H]3Cc4ccc(OC)c(OC(=O)CCCC(=O)Oc5c(OC)ccc6c5[C@@]57CCN(C)[C@@H](C6)[C@H]5C=C(OC)C(=O)C7)c4[C@]2(CCN3C)CC1=O`, the IC50 in test [6] and in test [1] was above 100 µM throughout.

As to `COC1=C[C@@H]2[C@@H]3Cc4ccc(OC)c(OCc5ccc(COc6c(OC)ccc7c6[C@@]68CCN(C)[C@@H](C7)[C@H]6C=C(OC)C(=O)C8)cc5)c4[C@]2(CCN3C)CC1=O`, half-maximal inhibition in test [1] (IC50) was put at 12.5 µM.

As to `CCCCCCCCOc1c(OC)ccc2c1[C@@]13CCN(C)[C@@H](C2)[C@H]1C=C(OC)C(=O)C3`, the IC50 in test [6] turned out to be 14.2 µM; in test [1] it was 17.6 µM.

Turning to `CCCOc1c(OC)ccc2c1[C@@]13CCN(C)[C@@H](C2)[C@H]1C=C(OC)C(=O)C3`, the IC50 in test [6] and in test [1] was above 100 µM throughout.

As to `COC1=C[C@@H]2[C@@H]3Cc4ccc(OC)c(OC(=O)CCCCCC(=O)Oc5c(OC)ccc6c5[C@@]57CCN(C)[C@@H](C6)[C@H]5C=C(OC)C(=O)C7)c4[C@]2(CCN3C)CC1=O`, the IC50 in test [1] was found to be 52.7 µM.

In the case of `COC1=C[C@@H]2[C@@H]3Cc4ccc(OC)c(OC(=O)CCC(=O)Oc5c(OC)ccc6c5[C@@]57CCN(C)[C@@H](C6)[C@H]5C=C(OC)C(=O)C7)c4[C@]2(CCN3C)CC1=O`, the IC50 in test [6] and in test [1] was above 100 µM each time.

As to `N=C(N)NN` [PIMAGEDINE], the IC50 in test [6] was 22.6 µM.

Regarding `CCCCOc1c(OC)ccc2c1[C@@]13CCN(C)[C@@H](C2)[C@H]1C=C(OC)C(=O)C3`, the IC50 in test [6] turned out to be 59.6 µM; in test [1], 68.1 µM.

Take `COC1=C[C@@H]2[C@@H]3Cc4ccc(OC)c(OCCOCCOCCOCCOc5c(OC)ccc6c5[C@@]57CCN(C)[C@@H](C6)[C@H]5C=C(OC)C(=O)C7)c4[C@]2(CCN3C)CC1=O`: the IC50 in test [6] and in test [1] was above 100 µM in each case.

For `COC1=C[C@@H]2[C@@H]3Cc4ccc(OC)c(OC(=O)CCCCC(=O)Oc5c(OC)ccc6c5[C@@]57CCN(C)[C@@H](C6)[C@H]5C=C(OC)C(=O)C7)c4[C@]2(CCN3C)CC1=O`, the IC50 in test [6] and in test [1] was above 100 µM in each case.

Turning to `CCCCCOc1c(OC)ccc2c1[C@@]13CCN(C)[C@@H](C2)[C@H]1C=C(OC)C(=O)C3`, the IC50 amounted to 38.8 µM in test [6] and 53.4 µM in test [1].

In test [1], `CCCCCCCCCOc1c(OC)ccc2c1[C@@]13CCN(C)[C@@H](C2)[C@H]1C=C(OC)C(=O)C3` registered an IC50 of 14.5 µM.

For `COC1=C[C@@H]2[C@@H]3Cc4ccc(OC)c(OCCCCCCOc5c(OC)ccc6c5[C@@]57CCN(C)[C@@H](C6)[C@H]5C=C(OC)C(=O)C7)c4[C@]2(CCN3C)CC1=O`, half-maximal inhibition in test [1] (IC50) required 9.5 µM.

On to `COC1=C[C@@H]2[C@@H]3Cc4ccc(OC)c(OCCCCCOc5c(OC)ccc6c5[C@@]57CCN(C)[C@@H](C6)[C@H]5C=C(OC)C(=O)C7)c4[C@]2(CCN3C)CC1=O`, for which the values for the IC50 in test [6] and in test [1] were 3.6 µM and 4.2 µM, respectively.

Regarding `COC1=C[C@@H]2[C@@H]3Cc4ccc(OC)c(OCCOCCOCCOc5c(OC)ccc6c5[C@@]57CCN(C)[C@@H](C6)[C@H]5C=C(OC)C(=O)C7)c4[C@]2(CCN3C)CC1=O`, the IC50 in test [6] and in test [1] was above 100 µM in each case.

On to `COC1=C[C@@H]2[C@@H]3Cc4ccc(OC)c(OCCCCCCCCCCOc5c(OC)ccc6c5[C@@]57CCN(C)[C@@H](C6)[C@H]5C=C(OC)C(=O)C7)c4[C@]2(CCN3C)CC1=O`, for which the IC50 in test [1] came to 2.8 µM.

`CCCCCCC(=O)Oc1c(OC)ccc2c1[C@@]13CCN(C)[C@@H](C2)[C@H]1C=C(OC)C(=O)C3` came in with an IC50 in test [1] of 38.6 µM.

As for `CCCC(=O)Oc1c(OC)ccc2c1[C@@]13CCN(C)[C@@H](C2)[C@H]1C=C(OC)C(=O)C3`, the half-maximal inhibitory concentration (IC50) in test [6] and in test [1] was above 100 µM in each case.

Molecule `COC1=C[C@@H]2[C@@H]3Cc4ccc(OC)c(OC(=O)CCCCCCC(=O)Oc5c(OC)ccc6c5[C@@]57CCN(C)[C@@H](C6)[C@H]5C=C(OC)C(=O)C7)c4[C@]2(CCN3C)CC1=O` came in with an IC50 in test [1] of 17.3 µM.

With `COC1=C[C@@H]2[C@@H]3Cc4ccc(OC)c(OCCCCCCCOc5c(OC)ccc6c5[C@@]57CCN(C)[C@@H](C6)[C@H]5C=C(OC)C(=O)C7)c4[C@]2(CCN3C)CC1=O`, the IC50 in test [1] was 2.6 µM.

For the molecule `CCCCC(=O)Oc1c(OC)ccc2c1[C@@]13CCN(C)[C@@H](C2)[C@H]1C=C(OC)C(=O)C3`, the IC50 in test [6] and in test [1] was above 100 µM in each case.

Regarding `COC1=C[C@@H]2[C@@H]3Cc4ccc(OC)c(OCCCCOc5c(OC)ccc6c5[C@@]57CCN(C)[C@@H](C6)[C@H]5C=C(OC)C(=O)C7)c4[C@]2(CCN3C)CC1=O`, the Activity in test [2] was 10038.7 pg/mL; in test [3], 853.3 pg/mL; in test [4], 1321.9 pg/mL; in test [5], 2018 pg/mL; in test [7], 8744.4 pg/mL; in test [8], 3732.8 pg/mL. Moreover, the IC50 was 24.6 µM in test [6] and 36.7 µM in test [1].

Turning to `COC1=C[C@@H]2[C@@H]3Cc4ccc(OC)c(OCCOc5c(OC)ccc6c5[C@@]57CCN(C)[C@@H](C6)[C@H]5C=C(OC)C(=O)C7)c4[C@]2(CCN3C)CC1=O`, the IC50 in test [6] and in test [1] was above 100 µM each time.

In the case of `CCCCCCOc1c(OC)ccc2c1[C@@]13CCN(C)[C@@H](C2)[C@H]1C=C(OC)C(=O)C3`, half-maximal inhibition in test [1] (IC50) was put at 29.1 µM.

On to `CCCCCCCCCCOc1c(OC)ccc2c1[C@@]13CCN(C)[C@@H](C2)[C@H]1C=C(OC)C(=O)C3`, for which the IC50 in test [1] was 1.9 µM.

Consider `COC1=C[C@@H]2[C@@H]3Cc4ccc(OC)c(OC(=O)CCCCCCCC(=O)Oc5c(OC)ccc6c5[C@@]57CCN(C)[C@@H](C6)[C@H]5C=C(OC)C(=O)C7)c4[C@]2(CCN3C)CC1=O`, for which the Activity in test [2] was determined as 12863.3 pg/mL; in test [3] it was 825.5 pg/mL; in test [4], 1577.1 pg/mL; in test [5], 2107.1 pg/mL; in test [7] it was 9003.6 pg/mL; in test [8], 3614.3 pg/mL. The figures for the IC50 in test [6] and in test [1] were 29.5 µM and 50.8 µM, respectively.

Consider `COC1=C[C@@H]2[C@@H]3Cc4ccc(OC)c(OCCCCCCCCCOc5c(OC)ccc6c5[C@@]57CCN(C)[C@@H](C6)[C@H]5C=C(OC)C(=O)C7)c4[C@]2(CCN3C)CC1=O`, for which the half-maximal inhibitory concentration (IC50) in test [6] turned out to be 2.9 µM; in test [1], 3.7 µM.

For `CCOc1c(OC)ccc2c1[C@@]13CCN(C)[C@@H](C2)[C@H]1C=C(OC)C(=O)C3`, the IC50 in test [6] and in test [1] was above 100 µM throughout.

For the molecule `COC1=C[C@@H]2[C@@H]3Cc4ccc(OC)c(OCCCCCCCCOc5c(OC)ccc6c5[C@@]57CCN(C)[C@@H](C6)[C@H]5C=C(OC)C(=O)C7)c4[C@]2(CCN3C)CC1=O`, the IC50 in test [6] was 3.8 µM; in test [1], 5.4 µM.

In test [1], `COC1=C[C@@H]2[C@@H]3Cc4ccc(OC)c(OCCOCCOc5c(OC)ccc6c5[C@@]57CCN(C)[C@@H](C6)[C@H]5C=C(OC)C(=O)C7)c4[C@]2(CCN3C)CC1=O` returned an IC50 of 59.7 µM.

A word on the IC50: it is the concentration needed to halve the response being measured.
